Laboratory results reported in ChEMBL document CHEMBL3864121, “Development of ebsulfur analogues as potent antibacterials against methicillin-resistant Staphylococcus aureus” (Bioorg Med Chem, 2016).
In brackets after ≈: the same amount, converted by molar mass.

Tests used:
Enterococcus faecalis [1] = assay: Antibacterial activity against Enterococcus faecalis ATCC 49533 measured after overnight incubation by broth double-dilution method; assay type: functional
Method in brief: (§1)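 MIC by broth double-dilution in Mueller-Hinton medium. Re-testing at the time-kill inoculum used 1×10^6 CFU/mL.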

Staphylococcus aureus [2] = assay: Antibacterial activity against methicillin-resistant Staphylococcus aureus G14 measured after overnight incubation by broth double-dilution method; assay type: functional
Method in brief: (§2)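 MIC by broth double-dilution in liquid Mueller-Hinton medium. Values are reported in µg/mL.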

Enterococcus = assay: Antibacterial activity against Vancomycin-resistant Enterococcus measured after overnight incubation by broth double-dilution method; assay type: functional; method in brief: as §2
Staphylococcus aureus [3] = assay: Antibacterial activity against methicillin-resistant Staphylococcus aureus G12 measured after overnight incubation by broth double-dilution method; assay type: functional; method in brief: as §2
Staphylococcus aureus [4] = assay: Antibacterial activity against methicillin-resistant Staphylococcus aureus C14 measured after overnight incubation by broth double-dilution method; assay type: functional; method in brief: as §2
Staphylococcus aureus [5] = assay: Antibacterial activity against methicillin-resistant Staphylococcus aureus 1 measured after overnight incubation by broth double-dilution method; assay type: functional; method in brief: as §2
Staphylococcus aureus [6] = assay: Antibacterial activity against methicillin-resistant Staphylococcus aureus USA100 measured after overnight incubation by broth double-dilution method; assay type: functional; method in brief: as §2
Staphylococcus aureus [7] = assay: Antibacterial activity against methicillin-resistant Staphylococcus aureus C19 measured after overnight incubation by broth double-dilution method; assay type: functional; method in brief: as §2
Enterococcus faecium = assay: Antibacterial activity against Enterococcus faecium BM4105-RF measured after overnight incubation by broth double-dilution method; assay type: functional; method in brief: as §2
Staphylococcus aureus [8] = assay: Antibacterial activity against methicillin-resistant Staphylococcus aureus S17 measured after overnight incubation by broth double-dilution method; assay type: functional; method in brief: as §2
Staphylococcus aureus [9] = assay: Antibacterial activity against methicillin-resistant Staphylococcus aureus C1 measured after overnight incubation by broth double-dilution method; assay type: functional; method in brief: as §2
Staphylococcus aureus [10] = assay: Antibacterial activity against methicillin-resistant Staphylococcus aureus BRS3 measured after overnight incubation by broth double-dilution method; assay type: functional; method in brief: as §2
Staphylococcus aureus [11] = assay: Antibacterial activity against methicillin-sensitive Staphylococcus aureus ATCC 25923 measured after overnight incubation by broth double-dilution method; assay type: functional; method in brief: as §2
Staphylococcus aureus [12] = assay: Antibacterial activity against methicillin-sensitive Staphylococcus aureus ATCC 29213 measured after overnight incubation by broth double-dilution method; assay type: functional; method in brief: as §2
Staphylococcus aureus [13] = assay: Antibacterial activity against methicillin-resistant Staphylococcus aureus USA300 measured after overnight incubation by broth double-dilution method; assay type: functional; method in brief: as §2
Staphylococcus aureus [14] = assay: Antibacterial activity against methicillin-resistant Staphylococcus aureus USA600 measured after overnight incubation by broth double-dilution method; assay type: functional; method in brief: as §2
Staphylococcus aureus [15] = assay: Antibacterial activity against methicillin-resistant Staphylococcus aureus C7 measured after overnight incubation by broth double-dilution method; assay type: functional; method in brief: as §2
Staphylococcus aureus [16] = assay: Antibacterial activity against methicillin-resistant Staphylococcus aureus G6 measured after overnight incubation by broth double-dilution method; assay type: functional; method in brief: as §2
Enterococcus faecalis [17] = assay: Antibacterial activity against Enterococcus faecalis ATCC 29212 measured after overnight incubation by broth double-dilution method; assay type: functional; method in brief: as §1
[18] = test system: Staphylococcus epidermidis; assay: Antibiofilm activity against Staphylococcus epidermidis ATCC 35984 assessed as reduction of biofilm at […] ug/ml measured after 24 hrs by crystal violet staining based method relative to control; assay type: functional, RP62A; set-up: scale not given: the % may be the effect or the level left
Listeria monocytogenes = assay: Antibacterial activity against Listeria monocytogenes ATCC 19115 measured after overnight incubation by broth double-dilution method; assay type: functional; method in brief: as §1
[19] = test system: Mycolicibacterium smegmatis; assay: Antibacterial activity against Mycobacterium smegmatis MC2-155 measured after overnight incubation by broth double-dilution method; assay type: functional; details: str. MC2 155; method in brief: as §2
[20] = Cytotoxicity against HEK293 cells assessed as cell death at […] measured after 24 hrs by resazurin dye-based fluorescence analysis relative to untreated control; assay type: toxicity; details: human, hek293, 24 h
[21] = test system: Staphylococcus epidermidis; assay: Antibacterial activity against Staphylococcus epidermidis ATCC 35984 measured after overnight incubation by broth double-dilution method; assay type: functional; details: RP62A; method in brief: as §1
Staphylococcus aureus [22] = assay: Antibacterial activity against methicillin-resistant Staphylococcus aureus G1 measured after overnight incubation by broth double-dilution method; assay type: functional; method in brief: as §2
Staphylococcus aureus [23] = assay: Antibacterial activity against methicillin-resistant Staphylococcus aureus S22 measured after overnight incubation by broth double-dilution method; assay type: functional; method in brief: as §2
Staphylococcus aureus [24] = assay: Antibacterial activity against methicillin-resistant Staphylococcus aureus 2 measured after overnight incubation by broth double-dilution method; assay type: functional; method in brief: as §2
Staphylococcus aureus [25] = assay: Antibacterial activity against methicillin-resistant Staphylococcus aureus ATCC 33591 measured after overnight incubation by broth double-dilution method; assay type: functional; method in brief: as §2
Staphylococcus aureus [26] = assay: Antibacterial activity against methicillin-resistant Staphylococcus aureus NRS4 measured after overnight incubation by broth double-dilution method; assay type: functional; method in brief: as §2
Staphylococcus aureus [27] = assay: Antibiofilm activity against methicillin-sensitive Staphylococcus aureus ATCC 6538 assessed as reduction of biofilm at […] measured after 24 hrs by crystal violet staining based method relative to control; assay type: functional; set-up: scale not given: the % may be the effect or the level left
Staphylococcus aureus [28] = assay: Antibacterial activity against methicillin-resistant Staphylococcus aureus C2 measured after overnight incubation by broth double-dilution method; assay type: functional; method in brief: as §2
Staphylococcus aureus [29] = assay: Antibacterial activity against methicillin-sensitive Staphylococcus aureus ATCC 6538 measured after overnight incubation by broth double-dilution method; assay type: functional; method in brief: as §2
Staphylococcus aureus [30] = assay: Antibacterial activity against methicillin-resistant Staphylococcus aureus USA200 measured after overnight incubation by broth double-dilution method; assay type: functional; method in brief: as §2
Staphylococcus aureus [31] = assay: Antibacterial activity against methicillin-resistant Staphylococcus aureus NRS51 measured after overnight incubation by broth double-dilution method; assay type: functional; method in brief: as §2
Staphylococcus aureus [32] = assay: Antibacterial activity against methicillin-resistant Staphylococcus aureus NRS77 measured after overnight incubation by broth double-dilution method; assay type: functional; method in brief: as §2
Staphylococcus aureus [33] = assay: Antibacterial activity against methicillin-resistant Staphylococcus aureus S24 measured after overnight incubation by broth double-dilution method; assay type: functional; method in brief: as §2
Staphylococcus aureus [34] = assay: Antibacterial activity against methicillin-resistant Staphylococcus aureus C16 measured after overnight incubation by broth double-dilution method; assay type: functional; method in brief: as §2
Staphylococcus aureus [35] = assay: Antibacterial activity against methicillin-resistant Staphylococcus aureus S14 measured after overnight incubation by broth double-dilution method; assay type: functional; method in brief: as §2

COc1cc(OC)cc(-n2sc3ccccc3c2=O)c1
MIC (Enterococcus faecalis [1]): 7.8 µg/mL (≈ 27.1 µM) | MIC (Staphylococcus aureus [2]): ≤ 0.25 µg/mL | MIC (Enterococcus): 0.5 µg/mL (≈ 1.74 µM) | MIC (Staphylococcus aureus [3]): 0.5 µg/mL (≈ 1.74 µM) | MIC (Staphylococcus aureus [4]): 2 µg/mL (≈ 6.96 µM) | MIC (Staphylococcus aureus [5]): ≤ 0.25 µg/mL | MIC (Staphylococcus aureus [6]): 0.5 µg/mL (≈ 1.74 µM) | MIC (Staphylococcus aureus [7]): ≤ 0.25 µg/mL | MIC (Enterococcus faecium): 3.9 µg/mL (≈ 13.6 µM) | MIC (Staphylococcus aureus [8]): 1 µg/mL (≈ 3.48 µM) | MIC (Staphylococcus aureus [9]): 0.5 µg/mL (≈ 1.74 µM) | MIC (Staphylococcus aureus [10]): 2 µg/mL (≈ 6.96 µM) | MIC (Staphylococcus aureus [11]): 0.5 µg/mL (≈ 1.74 µM) | MIC (Staphylococcus aureus [12]): ≤ 0.25 µg/mL | MIC (Staphylococcus aureus [13]): ≤ 0.25 µg/mL | MIC (Staphylococcus aureus [14]): 2 µg/mL (≈ 6.96 µM) | MIC (Staphylococcus aureus [15]): 0.5 µg/mL (≈ 1.74 µM) | MIC (Staphylococcus aureus [16]): 1 µg/mL (≈ 3.48 µM) | MIC (Enterococcus faecalis [17]): 2 µg/mL (≈ 6.96 µM) | Activity [18]: 50% | MIC (Listeria monocytogenes): 2 µg/mL (≈ 6.96 µM) | MIC [19]: 2 µg/mL (≈ 6.96 µM) | Activity [20]: > 20% | MIC [21]: 0.25 µg/mL (≈ 0.87 µM) | MIC (Staphylococcus aureus [22]): 1 µg/mL (≈ 3.48 µM) | MIC (Staphylococcus aureus [23]): 0.5 µg/mL (≈ 1.74 µM) | MIC (Staphylococcus aureus [24]): 1 µg/mL (≈ 3.48 µM) | MIC (Staphylococcus aureus [25]): ≤ 0.25 µg/mL | MIC (Staphylococcus aureus [26]): 2 µg/mL (≈ 6.96 µM) | Activity (Staphylococcus aureus [27]): 40% | MIC (Staphylococcus aureus [28]): ≤ 0.25 µg/mL | MIC (Staphylococcus aureus [29]): 1 µg/mL (≈ 3.48 µM) | MIC (Staphylococcus aureus [30]): 0.5 µg/mL (≈ 1.74 µM) | MIC (Staphylococcus aureus [31]): 1 µg/mL (≈ 3.48 µM) | MIC (Staphylococcus aureus [32]): 2 µg/mL (≈ 6.96 µM) | MIC (Staphylococcus aureus [33]): ≤ 0.25 µg/mL | MIC (Staphylococcus aureus [34]): 2 µg/mL (≈ 6.96 µM) | MIC (Staphylococcus aureus [35]): ≤ 0.25 µg/mL
